Assay results: ChEMBL document CHEMBL3352511, “Pyrrole-3-carboxamides as potent and selective JAK2 inhibitors” (Bioorg Med Chem, 2014)
Converted amounts (≈) assume the structure as drawn. The source made the active and inactive calls. The rule behind the calls is not given here.

Experiments:
[1] = test system: A2780; test: Antiproliferative activity against human A2780 cells after 72 hrs by Cell Titer-Glo assay; assay type: functional, cell-based; details: A2780, 72 h
[2] = molecular target: T1, Serine/threonine-protein kinase TAO1 (Homo sapiens) (UniProt Q7L7X3); test: Inhibition of human TAOK1 at 0.1 uM
T1 sequence (whole entry): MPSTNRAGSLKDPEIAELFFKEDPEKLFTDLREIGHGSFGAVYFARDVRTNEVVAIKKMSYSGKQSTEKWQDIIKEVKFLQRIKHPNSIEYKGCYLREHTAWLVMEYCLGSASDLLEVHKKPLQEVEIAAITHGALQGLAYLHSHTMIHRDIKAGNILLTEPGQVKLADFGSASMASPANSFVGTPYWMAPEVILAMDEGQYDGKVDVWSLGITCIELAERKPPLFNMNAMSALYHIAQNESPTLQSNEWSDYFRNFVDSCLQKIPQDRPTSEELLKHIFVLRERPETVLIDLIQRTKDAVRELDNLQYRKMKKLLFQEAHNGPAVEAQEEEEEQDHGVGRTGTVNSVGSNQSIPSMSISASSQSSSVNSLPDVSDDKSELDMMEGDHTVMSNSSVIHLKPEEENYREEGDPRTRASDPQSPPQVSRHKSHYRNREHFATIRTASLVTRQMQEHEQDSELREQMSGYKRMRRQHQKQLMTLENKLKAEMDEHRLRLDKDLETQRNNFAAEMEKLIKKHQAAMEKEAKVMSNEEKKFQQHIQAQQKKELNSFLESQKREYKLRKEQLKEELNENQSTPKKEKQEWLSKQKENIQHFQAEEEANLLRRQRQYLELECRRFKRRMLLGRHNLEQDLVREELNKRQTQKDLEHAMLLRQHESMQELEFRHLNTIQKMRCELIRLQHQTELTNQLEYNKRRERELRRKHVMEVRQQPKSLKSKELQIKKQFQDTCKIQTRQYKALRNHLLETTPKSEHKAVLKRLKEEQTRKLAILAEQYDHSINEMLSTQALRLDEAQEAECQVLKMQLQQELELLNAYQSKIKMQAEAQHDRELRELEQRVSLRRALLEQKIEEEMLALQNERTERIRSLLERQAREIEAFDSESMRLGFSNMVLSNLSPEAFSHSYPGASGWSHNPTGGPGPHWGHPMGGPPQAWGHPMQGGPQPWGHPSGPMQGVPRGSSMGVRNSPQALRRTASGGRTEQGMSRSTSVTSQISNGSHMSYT
In short: (§1)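 KINOMEscan active-site-directed competition binding panel of 442 human kinases, compound tested at 0.1 µM. Primary screen results expressed as % Ctrl, where lower values mean stronger binding.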

[3] = molecular target: Dual specificity tyrosine-phosphorylation-regulated kinase 1B (Homo sapiens) (UniProt Q9Y463); test: Inhibition of human DYRK1B at 0.1 uM; in short: as §1
[4] = test system: Mus musculus; test: Toxicity in human SET2 cells xenografted SCID mouse assessed as reversible body weight loss at 50 mg/kg, po bid administered as 5 days on 5 days off for 3 cycles; assay type: organism-based; set-up: dose 50 mg/kg, route oral; details: in vivo, 120 h
In short: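 SET-2 xenografts (10^7 cells s.c.) in irradiated female SCID mice, seven per study, dosed orally from 100-200 mm³ tumours, with 0.5% methocel vehicle controls. Body weight loss recorded at end of treatment.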

[5] = test system: SET-2; test: Inhibition of STAT5 phosphorylation in human SET2 cells xenografted in SCID mouse assessed as tumor growth inhibition at 50 mg/kg, po as single dose measured up to 12 hrs post treatment; assay type: functional, organism-based; set-up: dose 50 mg/kg
In short: (§2)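 SET-2 s.c. xenografts in irradiated female SCID mice were given one oral dose. Tumours were collected at several post-treatment times, 3 animals per time. Tumour lysates were western blotted for P-STAT5 and P-STAT3, with GAPDH as loading control.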

[6] = molecular target: Dual specificity tyrosine-phosphorylation-regulated kinase 1A (Homo sapiens) (UniProt Q13627); test: Inhibition of human DYRK1A at 0.1 uM; in short: as §1
[7] = Half life in Balb nu/nu mouse at 10 mg/kg, iv; assay type: ADME, organism-based; set-up: dose 10 mg/kg, route intravenous; details: in vivo
In short: (§3)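 Overnight-fasted male Nu/Nu mice, single intravenous dose in 10% Tween 80 in 5% dextrose, three mice. Saphenous vein blood taken at predose, 0.083, 0.5, 1, 6 and 24 h. Plasma obtained by centrifugation at 10,000g, 3 min, 4 °C, stored at -80 °C, then analysed by LC/MS/MS.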

[8] = Cmax in Balb nu/nu mouse at 10 mg/kg, po; assay type: ADME, organism-based; set-up: dose 10 mg/kg, route oral; details: in vivo
In short: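 Overnight-fasted male Nu/Nu mice, single oral dose in 0.5% methocel, three mice. Saphenous vein blood taken at predose, 0.083, 0.5, 1, 6 and 24 h. Plasma obtained by centrifugation at 10,000g, 3 min, 4 °C, stored at -80 °C, then analysed by LC/MS/MS.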

[9] = test system: SET-2; test: Inhibition of STAT3 phosphorylation in human SET2 cells xenografted in SCID mouse assessed as tumor growth inhibition at 30 mg/kg, po as single dose measured at 1 to 3 hrs post treatment; assay type: functional, organism-based; set-up: dose 30 mg/kg; in short: as §2
[10] = Solubility of the compound in buffer at pH7; assay type: physicochemical; details: pH 7
[11] = test system: SET-2; test: Inhibition of STAT3 phosphorylation in human SET2 cells xenografted in SCID mouse assessed as tumor growth inhibition at 50 mg/kg, po as single dose measured up to 12 hrs post treatment; assay type: functional, organism-based; set-up: dose 50 mg/kg; in short: as §2
[12] = AUC(infinity) in Balb nu/nu mouse at 10 mg/kg, iv; assay type: ADME, organism-based, Plasma; set-up: dose 10 mg/kg, route intravenous, time infinity; details: Balb nu/nu, plasma; in short: as §3
[13] = molecular target: Tyrosine-protein kinase JAK2 (Homo sapiens, UniProt O60674, V617F)
[14] = molecular target: Dual specificity protein kinase CLK2 (Homo sapiens) (UniProt P49760); test: Inhibition of human CLK2 at 0.1 uM; in short: as §1
[15] = Antitumor activity against human SET2 cells xenografted in SCID mouse assessed as tumor growth inhibition at 50 mg/kg, po bid administered as 5 days on 5 days off for 3 cycles; assay type: functional; details: SET-2, 120 h, read-out: TGI
In short: (§4)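 Female SCID mice, 5–6 weeks old, given 200 Rads whole-body gamma irradiation, then inoculated s.c. with 10^7 SET-2 cells. Dosing by mouth started at 100-200 mm³ tumours; controls received vehicle (0.5% methocel). Seven animals per study.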

[16] = test system: SET-2; test: Effect on total STAT3 level in human SET2 cells at 0.08 to 10 uM after 2 hrs by SDS-PAGE analysis; assay type: functional, cell-based
In short: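 SET-2 cells were grown in RPMI 1640 with 10% FBS at 37 °C, 5% CO₂, and exposed to compound or DMSO for 2 h at 37 °C. Cells were washed in cold PBS and lysed in RIPA buffer. Equal lysate amounts went through SDS-PAGE and nitrocellulose transfer, then 5% milk/TBST blocking and overnight 4 °C probing for total STAT3/STAT5 and phospho-STAT, with ECL detection.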

[17] = test system: SET-2; test: Inhibition of STAT5 phosphorylation in human SET2 cells xenografted in SCID mouse assessed as tumor growth inhibition at 30 mg/kg, po as single dose measured at 1 to 3 hrs post treatment; assay type: functional, organism-based; set-up: dose 30 mg/kg; in short: as §2
[18] = Antitumor activity against human SET2 cells xenografted in SCID mouse assessed as tumor growth inhibition at 30 mg/kg, po bid for 10 consecutive days; assay type: functional; details: SET-2, read-out: TGI; in short: as §4

Chain of Tyrosine-protein kinase JAK2 (O60674 whole entry V617F): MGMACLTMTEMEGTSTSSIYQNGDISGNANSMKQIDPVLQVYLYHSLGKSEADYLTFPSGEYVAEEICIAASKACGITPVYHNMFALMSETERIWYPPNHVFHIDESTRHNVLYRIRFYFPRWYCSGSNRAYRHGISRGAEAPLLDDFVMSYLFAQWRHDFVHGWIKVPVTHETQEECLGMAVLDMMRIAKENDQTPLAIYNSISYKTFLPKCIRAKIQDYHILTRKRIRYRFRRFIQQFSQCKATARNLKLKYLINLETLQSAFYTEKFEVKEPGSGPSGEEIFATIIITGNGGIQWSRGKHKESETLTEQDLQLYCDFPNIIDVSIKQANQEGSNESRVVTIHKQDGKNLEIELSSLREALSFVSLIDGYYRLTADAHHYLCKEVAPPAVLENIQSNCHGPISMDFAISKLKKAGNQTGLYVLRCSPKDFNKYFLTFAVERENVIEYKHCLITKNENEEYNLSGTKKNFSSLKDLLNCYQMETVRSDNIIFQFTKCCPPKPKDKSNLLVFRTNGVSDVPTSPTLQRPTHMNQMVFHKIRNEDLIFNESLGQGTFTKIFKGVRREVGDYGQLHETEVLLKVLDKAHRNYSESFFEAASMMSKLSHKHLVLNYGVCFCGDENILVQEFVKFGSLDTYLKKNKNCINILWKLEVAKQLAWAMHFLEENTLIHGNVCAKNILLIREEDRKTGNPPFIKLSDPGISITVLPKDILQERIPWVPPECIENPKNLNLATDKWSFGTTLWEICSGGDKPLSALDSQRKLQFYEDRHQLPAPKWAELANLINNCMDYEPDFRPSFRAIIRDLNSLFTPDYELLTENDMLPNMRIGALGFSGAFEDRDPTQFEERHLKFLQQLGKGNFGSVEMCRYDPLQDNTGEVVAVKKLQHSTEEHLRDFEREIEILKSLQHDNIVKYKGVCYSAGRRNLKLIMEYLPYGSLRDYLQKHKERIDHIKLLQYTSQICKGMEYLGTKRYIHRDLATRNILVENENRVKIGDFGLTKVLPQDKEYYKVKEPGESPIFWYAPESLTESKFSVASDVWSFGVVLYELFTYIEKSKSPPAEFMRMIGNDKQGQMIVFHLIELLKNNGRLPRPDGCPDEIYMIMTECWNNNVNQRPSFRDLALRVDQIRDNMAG
Chain of Dual specificity protein kinase CLK2 (Homo sapiens) (P49760 whole entry, looked up): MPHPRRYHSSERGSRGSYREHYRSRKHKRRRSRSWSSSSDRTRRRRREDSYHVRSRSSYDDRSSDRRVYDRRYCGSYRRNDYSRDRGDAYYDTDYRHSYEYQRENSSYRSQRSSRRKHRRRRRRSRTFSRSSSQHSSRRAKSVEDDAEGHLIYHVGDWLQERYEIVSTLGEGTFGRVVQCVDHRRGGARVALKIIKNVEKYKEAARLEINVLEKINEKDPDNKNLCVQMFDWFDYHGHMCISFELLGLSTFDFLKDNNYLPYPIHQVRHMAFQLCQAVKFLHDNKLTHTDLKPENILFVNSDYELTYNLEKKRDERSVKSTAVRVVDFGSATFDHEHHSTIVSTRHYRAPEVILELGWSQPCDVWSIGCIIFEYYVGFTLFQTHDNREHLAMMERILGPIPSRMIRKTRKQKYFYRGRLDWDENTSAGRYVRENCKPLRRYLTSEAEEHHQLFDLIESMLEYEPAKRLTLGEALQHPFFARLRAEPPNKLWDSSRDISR
Chain of Dual specificity tyrosine-phosphorylation-regulated kinase 1B (Homo sapiens) (Q9Y463 whole entry, looked up): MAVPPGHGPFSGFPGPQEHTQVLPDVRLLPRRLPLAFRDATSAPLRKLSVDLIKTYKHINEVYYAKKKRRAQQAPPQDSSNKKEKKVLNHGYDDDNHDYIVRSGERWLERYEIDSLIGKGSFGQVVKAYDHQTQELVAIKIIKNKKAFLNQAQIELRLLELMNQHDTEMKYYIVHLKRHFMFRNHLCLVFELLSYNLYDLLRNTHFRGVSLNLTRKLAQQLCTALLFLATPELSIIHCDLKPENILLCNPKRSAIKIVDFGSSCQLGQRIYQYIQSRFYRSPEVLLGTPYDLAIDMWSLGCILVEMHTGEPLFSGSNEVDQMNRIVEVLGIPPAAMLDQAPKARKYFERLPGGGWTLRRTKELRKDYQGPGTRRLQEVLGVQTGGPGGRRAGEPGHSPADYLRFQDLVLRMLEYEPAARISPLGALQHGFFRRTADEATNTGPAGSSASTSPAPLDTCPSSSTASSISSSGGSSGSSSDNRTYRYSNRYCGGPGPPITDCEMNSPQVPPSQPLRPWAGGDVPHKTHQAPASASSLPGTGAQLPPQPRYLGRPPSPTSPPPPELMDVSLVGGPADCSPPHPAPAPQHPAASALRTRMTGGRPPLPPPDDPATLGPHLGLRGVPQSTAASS

Structure (SMILES): NC(=O)c1cc(-c2ccnc(N)n2)[nH]c1-c1cc(C(F)(F)F)ccc1Cl
- IC50 [1]: 1470 nM
- inhibition [2]: 1%
- inhibition [3]: 1%
- Activity [4]: 15%
- inhibition [5]: Active
- inhibition [6]: 1%
- half-life [7]: 1.1 h
- Cmax [8]: 4.2 µM
- inhibition [9]: Active
- solubility [10]: 159 µM (≈ 60.7 µg/mL)
- inhibition [11]: Active
- AUC(0-inf) [12]: 26.4 µM·h
- IC50 [13]: 480 nM
- inhibition [14]: 1%
- inhibition in vivo at 50 mg/kg [15]: 95%
- Activity [16]: inactive
- inhibition [17]: Active
- inhibition in vivo at 30 mg/kg [18]: 71%
